Experimental data published in ChEMBL document CHEMBL1147430, “Inhibition of alpha-chymotrypsin with thiol-bearing substrate analogues in the presence of zinc ion” (Bioorg Med Chem Lett, 2004).
Activity calls are given as the source filed them. The calls are words filed in the database; no cut-off is given here.

Legend:
Chymotrypsinogen B [1] = target: T1, Chymotrypsinogen B (Homo sapiens, UniProt P17538); experiment: Inhibitory activity against chymotrypsinogen in the presence of Zn(II) (500 uM)
Procedure, shortened: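 Alpha-chymotrypsin at a final 0.4 μg/mL is added to a mix of Suc-AAPF-pNA (300 μM), ZnCl2 (500 μM) and varied inhibitor concentrations in pH 7.5 buffer (50 mM CaCl2, 50 mM Tris). Initial rates are followed at 405 nm at 25 °C. IC50 is read from a plot of % residual activity versus inhibitor concentration.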

Chymotrypsinogen B [2] = target: T1, Chymotrypsinogen B; experiment: Inhibitory activity (up to 2 mM) against chymotrypsinogen in the absence of Zn(II); no inhibition

T1 sequence (P17538 34-164 limits assumed, other chains not shown): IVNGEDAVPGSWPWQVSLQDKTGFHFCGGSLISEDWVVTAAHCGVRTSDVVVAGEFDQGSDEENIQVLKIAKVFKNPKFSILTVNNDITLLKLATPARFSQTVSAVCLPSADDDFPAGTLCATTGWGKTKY
T1 sequence (P17538 167-263 limits assumed, other chains not shown): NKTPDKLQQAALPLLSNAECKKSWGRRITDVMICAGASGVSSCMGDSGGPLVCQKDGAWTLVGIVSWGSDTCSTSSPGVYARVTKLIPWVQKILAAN

`O=C(N[C@H](CO)Cc1ccccc1)OCc1ccccc1` showed an IC50 (Chymotrypsinogen B [1]) of over 3000 µM.
In the case of `CC(=O)N[C@H](CS)Cc1ccccc1`, the IC50 (Chymotrypsinogen B [1]) is reported as over 800 µM and the inhibition (Chymotrypsinogen B [2]) is reported as “inactive”.
With `O=C(N[C@@H](CS)Cc1ccccc1)OCc1ccccc1` the IC50 (Chymotrypsinogen B [1]) was 6 µM and the inhibition (Chymotrypsinogen B [2]) was “inactive”.
With `O=C(N[C@H](CS)Cc1ccccc1)c1ccccc1` the IC50 (Chymotrypsinogen B [1]) was 23 µM and the inhibition (Chymotrypsinogen B [2]) was “inactive”.
With `O=C(N[C@@H](CO)Cc1ccccc1)OCc1ccccc1` the IC50 (Chymotrypsinogen B [1]) was over 3000 µM and the inhibition (Chymotrypsinogen B [2]) was “inactive”.
`O=C(N[C@H](CS)Cc1ccccc1)[C@@H]1CCCN1C(=O)OCc1ccccc1` was tested, and the IC50 (Chymotrypsinogen B [1]) was 8 µM and the inhibition (Chymotrypsinogen B [2]) was “inactive”.
In the case of `O=C(N[C@H](CS)Cc1ccccc1)OCc1ccccc1`, the IC50 (Chymotrypsinogen B [1]) is reported as 3.8 µM and the inhibition (Chymotrypsinogen B [2]) is reported as “inactive”.
